According to ChEMBL document CHEMBL1138624, “Design, synthesis, and quantitative structure-activity relationship of cytotoxic gamma-carboline derivatives” (Bioorg Med Chem, 2009):

Key:
Type in all cases: functional, cell-based
K562 [1] = assay: Cytotoxicity against human K562 cells after 48 hrs by MTT assay; settings: K562, 48 h
Method in brief: (§1)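 Cell lines sourced from Shanghai Institute of Pharmaceutical Industry; K562R is a multidrug-resistant subline. Cells exposed to compound for 48 h, then MTT in RPMI-1640 added with a further 4 h at 37 °C. Formazan dissolved in DMSO, absorbance read at 570 nm. Triplicate wells in three independent experiments. IC50 (50% inhibition of viability) from dose-effect analysis, reported as mean of three experiments.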

K562 [2] = assay: Cytotoxicity against multidrug-resistant human K562 cells after 48 hrs by MTT assay; settings: K562, 48 h; method in brief: as §1
HCT-116 = assay: Cytotoxicity against human HCT116 cells after 48 hrs by MTT assay; settings: HCT-116, 48 h; method in brief: as §1
MCF7 = assay: Cytotoxicity against human MCF7 cells after 48 hrs by MTT assay; settings: MCF7, 48 h; method in brief: as §1
A549 = assay: Cytotoxicity against human A549 cells after 48 hrs by MTT assay; settings: A549, 48 h; method in brief: as §1
[3] = Cytotoxicity against human SGC cells after 48 hrs by MTT assay; method in brief: as §1

SMILES	IC50 (K562 [1]; read-out: IC50) [µM]	IC50 (K562 [1]; read-out: pIC50 (converted)) [µM]	IC50 (K562 [2]) [µM]	IC50 (HCT-116) [µM]	IC50 (MCF7) [µM]	IC50 (A549) [µM]	IC50 [3] [µM]
CCn1c2ccncc2c2cc(NC(=O)c3ccc(OC)cc3)ccc21	11.3	11.3	5.15	50.7	4.92	72	21.3
CCn1c2ccncc2c2cc(NC(=O)c3ccc(Br)cc3)ccc21	13.2	13.2	15.6	> 100	11.9	> 100	71.2
COc1ccc(OS(=O)(=O)c2ccc3[nH]c4ccncc4c3c2)cc1	6.6	6.61	5.7	23.9	16	22.6	21.4
CCN(c1cc(OC)c(OC)c(OC)c1)S(=O)(=O)c1ccc2c(c1)c1c[n+](CC)ccc1n2CC	> 100		> 100	> 100	> 100	> 100	> 100
CCn1c2ccncc2c2cc(NC(=O)c3ccccc3)ccc21	26.2	26.2	10.6	> 100	11.8	> 100	26.5
CCn1c2ccncc2c2cc(S(=O)(=O)Nc3ccccc3)ccc21	20.7	20.7	> 100	13.7	0.88	> 100	8
Nc1ccc(OS(=O)(=O)c2ccc3[nH]c4ccncc4c3c2)cc1	18.4	18.5	5.95	20.9	16.6	10.1	2.12
CCn1c2ccncc2c2cc(NC(=O)c3cc(OC)c(OC)c(OC)c3)ccc21	13.6	13.6				15.9	16.1
COc1cc(OS(=O)(=O)c2ccc3[nH]c4ccncc4c3c2)cc(OC)c1OC	4.5	4.5	2.62	0.77	0.86		0.15
CCn1c2ccncc2c2cc(NC(=O)c3ccccc3O)ccc21	12.7	12.7	22.9	> 100	20.9	> 100	19.2
O=S(=O)(Oc1ccccc1)c1ccc2[nH]c3ccncc3c2c1	77.4	77.4	48.9	45.2	38.6	> 100	> 100
CCn1c2ccncc2c2cc(NC(=O)c3ccccc3Cl)ccc21	8.58	8.57	22.9	2.63	6.52	37.3	20.8
COc1cc(NS(=O)(=O)c2ccc3[nH]c4ccncc4c3c2)cc(OC)c1OC	11.3	11.3	73.4	16.9	19.2	48.2	> 100
O=S(=O)(Oc1cccc2ccccc12)c1ccc2[nH]c3ccncc3c2c1	25.9	25.9	10.7	39.4	14.3	33.4	23.3
O=S(=O)(Oc1cccc(Cl)c1)c1ccc2[nH]c3ccncc3c2c1	13.2	13.2	8.42	42.7	47.5	43.6	5.82
COc1ccccc1OS(=O)(=O)c1ccc2[nH]c3ccncc3c2c1	14.1	14.1	15.3	64.1	24.7	32	54.3
O=S(=O)(Oc1ccc(Cl)cc1)c1ccc2[nH]c3ccncc3c2c1	20.5	20.5	13.9	32	26.3	47.3	39.7
O=[N+]([O-])c1ccc(OS(=O)(=O)c2ccc3[nH]c4ccncc4c3c2)cc1	27.9	27.9	8.34	21	10.8	17.5	7.15
CCn1c2ccncc2c2cc(S(=O)(=O)Nc3cc(OC)c(OC)c(OC)c3)ccc21	6.09	6.1	> 100	32.3	5.8	> 100	> 100
CCn1c2ccncc2c2cc(NC(=O)c3ccc(S(C)(=O)=O)cc3)ccc21	22.9	22.9	96.6	> 100	22.8	> 100	36
O=S(=O)(Nc1cccc2ncccc12)c1ccc2[nH]c3ccncc3c2c1	12.7	12.7	18.5	30.8	23.7	22.8	95.4
CCN(c1cc(OC)c(OC)c(OC)c1)S(=O)(=O)c1ccc2c(c1)c1cnccc1n2CC	1.02	1.02	3.02	10.2	2.07	33.9	13.8
CCn1c2ccncc2c2cc(S(=O)(=O)Nc3ccncc3)ccc21	> 100		> 100	> 100	> 100	> 100	> 100
CCn1c2ccncc2c2cc(NC(=O)c3cccnc3)ccc21	14.5	14.5	40.6	87.2	18.1	73.5	50.9
CCn1c2ccncc2c2cc(S(=O)(=O)Nc3ccc4c(ccn4C)c3)ccc21	12.2	12.2	16.8	23.2	4.99	73.5	73.2
